Experimental data collected from several papers.
Protocols differ between the studies behind these lines.
Target: Phosphatidylinositol 3-kinase catalytic subunit type 3 (PIK3C3, Homo sapiens, UniProt Q8NEB9)

CN(C)c1nccc(-c2cnc3ncccn23)n1 — remaining binding (binding; 1 µM): 48%
CN(C)CC#Cc1ccc(OCCCc2sc(N3CCc4cccc(C(=O)Nc5nc6ccccc6s5)c4C3)nc2C(=O)O)c(F)c1 — remaining binding (cell-free assay; competition with immobilised ligand; 1 µM): 100%
CN(C)c1nccc(-c2cnn3ncccc23)n1 — remaining binding (binding; 1 µM): 100%
Nc1ncc2c(n1)-c1c([nH]c3ccc(C#CC4CC4)cc13)CCCC2 — remaining binding (binding; competition with immobilised ligand; 1 µM): 93%
CC1CCCN1c1nccc(-c2cnn3ncccc23)n1 (centres unmarked) — remaining binding (binding; 1 µM): 100%
C[C@@H](c1ccc(-n2cnc3c(N)ncnc32)cc1)N1CCc2nn(C)c(Cc3ccccc3)c2C1=O — remaining binding (binding; competition with immobilised ligand; 0.1 µM): 76%
O=C(NCCCN1CCOCC1)c1ccc(Nc2ncc(Cl)c(-c3ccc(Cl)s3)n2)cc1 — remaining binding (binding; competition with immobilised ligand; 1 µM): 33%
Nc1c(C(=O)NCc2ccc(C(=O)NCCCC3CCCCC3)cc2)cnn1-c1ccccc1 — remaining binding (cell-free assay; competition with immobilised ligand; 0.1 µM): 99%
C[C@H]1CCN(c2nccc(-c3cnn4ncccc34)n2)C1 — remaining binding (binding; 1 µM): 86%
O=C(NCCCN1CCOCC1)c1ccc(Nc2nccc(-c3cc4ccccc4s3)n2)cc1 — remaining binding (binding; competition with immobilised ligand; 1 µM): 0.6%
O=C(NCC1CCOCC1)c1n[nH]cc1NC(=O)c1c(F)cccc1F — remaining binding (binding; competition with immobilised ligand; 1 µM): 97%
CN(CCCC(F)(F)F)c1nccc(-c2cnn3ncccc23)n1 — remaining binding (binding; 1 µM): 100%
Cc1cc(-n2nc(Cc3cc(F)cc(C(F)(F)F)c3)nc2C)ccc1C(N)=O — remaining binding (cell-free assay; competition with immobilised ligand; 1 µM): 100%
C=CC(=O)N1CCC(C(=O)NCC(=O)N2CCN(c3nc(-c4cnc(N)nc4C(F)F)nc(N4CCOCC4)n3)CC2)CC1 — remaining binding (binding; competition with immobilised ligand; 1 µM): 4.5%
O=C(O)c1cc(-c2ccc(C3CCNCC3)cc2)c2ccc(-c3ccc(C(F)(F)F)cc3)cc2c1 — remaining binding (cell-free assay; competition with immobilised ligand; 1 µM): 100%
O=C(c1ccc(Nc2ncc(Cl)c(-c3cc4ccccc4s3)n2)cc1)N1CCC(N2CCCC2)CC1 — remaining binding (binding; competition with immobilised ligand; 1 µM): 53%
O=S(=O)(NC1CCC(c2cc(F)ccc2F)(S(=O)(=O)c2ccc(Cl)cc2)CC1)C(F)(F)F (centres unmarked) — remaining binding (cell-free assay; competition with immobilised ligand; 1 µM): 100%
COc1cnc(Nc2cccc(S(N)(=O)=O)c2)nc1N1CCN(c2ccccc2)CC1 — remaining binding (binding; competition with immobilised ligand; 1 µM): 76%
O=C(N[C@H]1CCCCC/C=C\C2C[C@@]2(C(=O)O)NC(=O)[C@@H]2C[C@@H](Oc3ccncc3)CN2C1=O)OC1CCCC1 (some centres unmarked) — remaining binding (cell-free assay; competition with immobilised ligand; 1 µM): 100%
N[C@@H]1CCN(c2nccc(-c3cnn4ncccc34)n2)C1 — remaining binding (binding; 1 µM): 83%
